{"data": "Measurements collected from several papers", "observed": "cell growth or viability", "note": "Each line is one published result; the experiments were not run side by side."}
{"Structure (SMILES)": "COCCCOc1ccnc(COc2ccc(NC(=O)Nc3ccc(F)cc3)cc2)c1C", "cell line": "L02", "technique": "MTT", "time": "72 h", "IC50": "> 100 µM"}
{"Structure (SMILES)": "Cc1cc(Oc2ccc(NC(=O)c3cc(-c4cccs4)no3)cc2F)n2ncnc2n1", "cell line": "L02", "technique": "MTT", "IC50": "> 50 µM"}
{"Structure (SMILES)": "CC[C@]1(O)C[C@H]2CN(CCc3c([nH]c4ccccc34)[C@@](C(=O)OC)(c3cc4c(cc3OC)N(C=O)[C@H]3[C@@](O)(C(=O)OC)[C@H](OC(C)=O)[C@]5(CC)C=CCN6CC[C@]43[C@@H]65)C2)C1", "cell line": "NALM-6", "technique": "MTT", "time": "48 h", "IC50": "0.00087 µM"}
{"Structure (SMILES)": "O=C(O)/C=C/c1ccc(O)cc1", "cell line": "PANC-1", "technique": "MTT", "IC50": "> 50 µM"}
{"Structure (SMILES)": "CO[C@H]1/C=C\\C=C(/C)C(=O)NC2=CC(=O)C(NCCN(C)C)=C(C[C@@H](C)C[C@H](OC)[C@H](O)[C@@H](C)/C=C(\\C)[C@@H]1OC(N)=O)C2=O", "cell line": "ARPE-19", "technique": "MTT", "IC50": "0.15 µM"}
{"Structure (SMILES)": "Cc1ccc2c(Br)cc(Br)c(O)c2n1", "cell line": "L02", "technique": "MTT", "time": "48 h", "IC50": "> 100 µM"}
{"Structure (SMILES)": "Cc1cc(Oc2ccc(NC(=O)c3sc(-c4ccccc4)nc3C)cc2F)c2nncn2n1", "cell line": "L02", "technique": "MTT", "IC50": "> 50 µM"}
{"Structure (SMILES)": "CC[C@@H](C)[C@H](N)C(=O)N1Cc2ccccc2C1", "cell line": "OCI-AML2", "technique": "ATP luminescence", "time": "48 h", "IC50": "1.44 µM"}
{"Structure (SMILES)": "COCCCOc1ccnc(COc2ccc(NC(=O)Nc3cc(F)cc(F)c3)cc2)c1C", "cell line": "L02", "technique": "MTT", "time": "72 h", "IC50": "> 100 µM"}
{"Structure (SMILES)": "Cc1cc(Oc2ccc(NC(=O)c3sc(-c4ccccc4)nc3C)cc2)c2nncn2n1", "cell line": "L02", "technique": "MTT", "IC50": "> 50 µM"}
{"Structure (SMILES)": "N[C@@H](CC(=O)N1CCN(C(c2ccc(F)cc2)c2ccc(F)cc2)CC1)C(=O)N1Cc2ccccc2C1", "cell line": "OCI-AML2", "technique": "ATP luminescence", "time": "48 h", "IC50": "1.41 µM"}
{"Structure (SMILES)": "Clc1ccnc2c1ccc1c(Cl)ccnc12", "cell line": "L02", "technique": "MTT", "time": "48 h", "IC50": "> 50 µM"}
{"Structure (SMILES)": "COc1cc(-c2ncn(/C=C\\C(=O)OC(C)C)n2)cc(C(F)(F)F)c1", "cell line": "OCI-AML-3", "time": "72 h", "IC50": "0.112 µM"}
{"Structure (SMILES)": "Cc1cnc(-c2ccc(-c3ccc(NC(=O)Nc4c(F)cc(F)cc4F)cc3F)c3c2C(=O)NC3)[nH]1", "cell line": "OCI-AML-3", "IC50": "0.0118 µM"}
{"Structure (SMILES)": "COCCCOc1ccnc(COc2ccc(NC(=O)Nc3cccc(C(F)(F)F)c3)cc2)c1C", "cell line": "L02", "technique": "MTT", "time": "72 h", "IC50": "> 100 µM"}
{"Structure (SMILES)": "Cc1cc(Oc2ccc(NC(=O)c3cnn(-c4ccc(Cl)cc4)c3C(F)(F)F)cc2F)n2ncnc2n1", "cell line": "L02", "technique": "MTT", "IC50": "> 50 µM"}
{"Structure (SMILES)": "CC(=O)c1cccc(N=Nc2c(C(=O)O)cc(O)c(O)c2O)c1", "cell line": "PANC-1", "technique": "MTT", "IC50": "9.2 µM"}
{"Structure (SMILES)": "Cc1c(OCC(F)(F)F)ccnc1COc1ccc(NC(=O)Nc2ccc(Cl)cc2)cc1", "cell line": "L02", "technique": "MTT", "time": "72 h", "IC50": "> 100 µM"}
{"Structure (SMILES)": "Cc1ccc(S(=O)(=O)OCC(=O)Nc2ccc(C(=O)O)c(O)c2)cc1", "cell line": "OCI-AML2", "IC50": "112 µM"}
{"Structure (SMILES)": "Nc1nc(Nc2ccc3c(c2)CC[C@@H](N2CCCC2)CC3)nn1-c1cc2c(nn1)-c1ccccc1CCC2", "cell line": "OCI-AML-3", "technique": "trypan blue", "time": "72 h", "IC50": "2.9 µM"}
{"Structure (SMILES)": "COC1=C2C[C@@H](C)C[C@H](OC)[C@H](O)[C@@H](C)/C=C(\\C)[C@H](OC(N)=O)[C@@H](OC)/C=C\\C=C(/C)C(=O)NC(=CC1=O)C2=O", "cell line": "ARPE-19", "technique": "MTT", "IC50": "0.1 µM"}
{"Structure (SMILES)": "COc1ccnc(COc2ccc(NC(=O)Nc3ccc(Cl)c(C(F)(F)F)c3)cc2)c1OC", "cell line": "L02", "technique": "MTT", "time": "72 h", "IC50": "> 100 µM"}
{"Structure (SMILES)": "COc1cc(C2Oc3cc([C@H]4Oc5cc(O)cc(O)c5C(=O)[C@@H]4O)ccc3OC2CO)ccc1O (some centres unmarked)", "cell line": "RWPE-1", "technique": "CCK-8", "time": "72 h", "IC50": "> 300 µM"}
{"Structure (SMILES)": "Cc1cc(Oc2ccc(NC(=O)c3sc(-c4ccccn4)nc3C)cc2F)n2ncnc2n1", "cell line": "L02", "technique": "MTT", "IC50": "> 50 µM"}
{"Structure (SMILES)": "Cc1c(OCC(F)(F)F)ccnc1COc1ccc(NC(=O)Nc2cc(F)cc(F)c2)cc1", "cell line": "L02", "technique": "MTT", "time": "72 h", "IC50": "> 100 µM"}
{"Structure (SMILES)": "C=C(C)C(=O)Nc1ccc(-c2c(-c3ccc(Oc4nccc(C)n4)c(F)c3)c3c(N)ncnc3n2C)cc1", "cell line": "Li-7", "technique": "ATP luminescence", "time": "96 h", "IC50": "> 10 µM"}
{"Structure (SMILES)": "CO[C@H]1/C=C\\C=C(/C)C(=O)NC2=C(C)C(=O)C(NCCN(C)C)=C(C[C@@H](C)C[C@H](OC)[C@H](O)[C@@H](C)/C=C(\\C)[C@@H]1OC(N)=O)C2=O", "cell line": "ARPE-19", "technique": "MTT", "IC50": "> 20 µM"}
{"Structure (SMILES)": "c1cnc2c(c1)ccc1cccnc12", "cell line": "L02", "technique": "MTT", "time": "48 h", "IC50": "> 50 µM"}
{"Structure (SMILES)": "COCCCOc1ccnc(COc2ccc(NC(=O)Nc3ccc(OC)cc3)cc2)c1C", "cell line": "L02", "technique": "MTT", "time": "72 h", "IC50": "> 100 µM"}
{"Structure (SMILES)": "O=C(N/N=C/c1c(O)ccc2ccccc12)c1cc(-c2ccc3ccccc3c2)n[nH]1", "cell line": "WM-115", "technique": "MTS", "time": "48 h", "IC50": "5.6 µM"}
{"Structure (SMILES)": "COc1cccc2c1C(=O)c1c(O)c3c(c(O)c1C2=O)C[C@@](O)(C(=O)CO)C[C@@H]3O[C@H]1C[C@H](N)[C@H](O)[C@H](C)O1", "cell line": "CCD-986Sk", "technique": "MTT", "time": "48 h", "IC50": "> 10 µg/mL"}
{"Structure (SMILES)": "Cc1cc(Oc2ccc(NC(=O)c3sc(-c4ccncc4)nc3C)cc2F)c2nncn2n1", "cell line": "L02", "technique": "MTT", "IC50": "> 50 µM"}
{"Structure (SMILES)": "Oc1ccc(Nc2nc(-c3ccc(Cl)cc3)cs2)cc1", "cell line": "WM-115", "technique": "MTS", "time": "24 h", "IC50": "38.9 µM"}
{"Structure (SMILES)": "COc1c(C)cnc(COc2ccc(NC(=O)Nc3cc(F)cc(F)c3)cc2)c1C", "cell line": "L02", "technique": "MTT", "time": "72 h", "IC50": "> 100 µM"}
{"Structure (SMILES)": "CCOc1cc(OCC)cc(C(=O)O[C@@H]2CN3Cc4c(cc5c(c4OC)OCO5)[C@@]24C=C[C@H](OC)C[C@@H]34)c1", "cell line": "PANC-1", "technique": "WST-1", "IC50": "8.3 µM"}
